Assay results taken from ChEMBL document CHEMBL3124836, “Pyrano-isoflavans from Glycyrrhiza uralensis with antibacterial activity against Streptococcus mutans and Porphyromonas gingivalis” (2014).
≈ marks a conversion by molar mass, not a printed value.

Tests used:
Format in all cases: functional
Streptococcus mutans [1] = assay: Bactericidal activity against Streptococcus mutans ATCC 35668 after 3 days; settings: ATCC 35668, 72 h
In short: (§1)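 From microbroth wells without visible growth after 24 h, aliquots were spread on THB agar and incubated 3 days at 37 °C. MBC was the lowest concentration giving no colony formation. Three independent experiments.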

Streptococcus mutans [2] = assay: Antibacterial activity against Streptococcus mutans ATCC 35668 after 24 hrs by microbroth dilution assay; settings: ATCC 35668, 24 h
In short: (§2)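 EtOH stocks tested as a 2-fold series (200–0.78 μg/mL) mixed with an equal volume of overnight culture diluted to OD660 0.2. Medium was THB plus hemin 10 μg/mL and vitamin K 10 μg/mL. P. gingivalis was run anaerobically (N2/H2/CO2 80/10/10) and S. mutans aerobically. After 24 h at 37 °C growth was read visually; MIC was the lowest concentration without growth. Three independent experiments.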

Porphyromonas gingivalis [3] = assay: Bactericidal activity against Porphyromonas gingivalis ATCC 33277 after 3 days; settings: ATCC 33277, 72 h; in short: as §1
Porphyromonas gingivalis [4] = assay: Antibacterial activity against Porphyromonas gingivalis ATCC 33277 after 24 hrs by microbroth dilution assay; settings: ATCC 33277, 24 h; in short: as §2

| MIC (Streptococcus mutans [2]) [µg/mL] | MIC (Porphyromonas gingivalis [4]) [µg/mL] | SMILES | MBC (Streptococcus mutans [1]) [µg/mL] | MBC (Porphyromonas gingivalis [3]) [µg/mL] |
| --- | --- | --- | --- | --- |
| > 200 | 25 (≈ 57 µM) | COc1c(CC=C(C)C)c(O)cc2c1C[C@H](C1=CC(=O)C(O)=C(CC=C(C)C)C1=O)CO2 | > 200 | 25 (≈ 57 µM) |
| 6.25 (≈ 14.8 µM) | 6.25 (≈ 14.8 µM) | COc1c(CC=C(C)C)c(O)cc2c1C[C@H](c1ccc(O)c3c1OC(C)(C)C=C3)CO2 | 6.25 (≈ 14.8 µM) | 6.25 (≈ 14.8 µM) |
| 25 (≈ 59.2 µM) | 6.25 (≈ 14.8 µM) | COc1c2c(cc3c1C[C@H](c1ccc(O)c(CC=C(C)C)c1O)CO3)OC(C)(C)C=C2 | > 200 | 6.25 (≈ 14.8 µM) |
| > 200 | 200 (≈ 568 µM) | COc1cc2occ(-c3ccc(O)cc3)c(=O)c2c(O)c1CC=C(C)C [GANCAONIN G] | > 200 | 200 (≈ 568 µM) |
| > 200 | 200 (≈ 546 µM) | COc1c2c(cc3oc(=O)c4c5ccc(O)cc5oc4c13)OC(C)(C)CC2 [ISOGLYCYROL] | > 200 | 200 (≈ 546 µM) |
| 12.5 (≈ 29.4 µM) | 3.12 (≈ 7.36 µM) | COc1c(CC=C(C)C)c(O)cc2c1C[C@H](c1ccc(O)c(CC=C(C)C)c1O)CO2 [LICORICIDIN] | 25 (≈ 58.9 µM) | 3.12 (≈ 7.36 µM) |

The next lines start with the compound.

| SMILES | MIC (Streptococcus mutans [2]) [µg/mL] | MIC (Porphyromonas gingivalis [4]) [µg/mL] | MBC (Streptococcus mutans [1]) [µg/mL] | MBC (Porphyromonas gingivalis [3]) [µg/mL] |
| --- | --- | --- | --- | --- |
| COc1c(CC=C(C)C)c(O)cc2c1C[C@H](c1ccc3c(c1O)C=CC(C)(C)O3)CO2 | 12.5 (≈ 29.6 µM) | 12.5 (≈ 29.6 µM) | 12.5 (≈ 29.6 µM) | 12.5 (≈ 29.6 µM) |
| COc1c(CC=C(C)C)c(O)cc2c1[C@@H]1Oc3c(ccc(O)c3CC=C(C)C)[C@@H]1CO2 | 200 (≈ 473 µM) | 50 (≈ 118 µM) | > 200 | 50 (≈ 118 µM) |
| CC1(C)S[C@@H]2[C@H](NC(=O)Cc3ccccc3)C(=O)N2[C@H]1C(=O)O [PENICILLIN G] | 0.05 (≈ 0.15 µM) | – | 1.56 (≈ 4.67 µM) | – |
| CN(C)[C@@H]1C(O)=C(C(N)=O)C(=O)[C@@]2(O)C(O)=C3C(=O)c4c(O)cccc4[C@@](C)(O)[C@H]3C[C@@H]12 [TETRACYCLINE] | – | 1.56 (≈ 3.51 µM) | – | 12.5 (≈ 28.1 µM) |
